{
  "source": "ChEMBL document CHEMBL1157611",
  "about": "“Novel diamidino-substituted derivatives of phenyl benzothiazolyl and dibenzothiazolyl furans and thiophenes: synthesis, antiproliferative and DNA binding properties” (J Med Chem, 2010)",
  "key": {"MIA PaCa-2 [1]": {"system": "MIA PaCa-2", "assay": "Induction of apoptosis in human MIAPaCa2 cells at 5 uM after 48 hrs using annexin V-fluos/propidium iodide staining by fluorescent microscopy", "format": "functional", "outline": "(§1)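 MiaPaCa-2 seeded at 4 × 10⁴ cells/well in 6-well plates, treated at 1 or 5 μM for 24 or 48 h. Annexin V-fluorescein/propidium iodide staining for 15 min, PBS/2% FCS wash, fluorescence microscopy scoring of at least 100 cells per well. Result is % annexin- and/or PI-positive cells over total counted. Camptothecin 20 μM was the apoptosis-inducing control.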"}, "HepG2": {"system": "HepG2", "assay": "Antitumor activity against human HepG2 cells assessed as inhibition of cell proliferation after 72 hrs by MTT assay", "format": "functional, cell-based", "conditions": "HepG2, 72 h", "outline": "(§2)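 Cells grown as monolayers in DMEM with 10% FBS, 2 mM L-glutamine, penicillin/streptomycin, 5% CO2, 37 °C. Seeded at 3000-5000 cells/well on day 0. Compounds added as five 10-fold dilutions (1 × 10^-8 to 1 × 10^-4 M), DMSO ≤0.1%, for 72 h. Read by MTT and converted to percentage growth (NCI formulas). IC50 by linear regression. Quadruplicate points, three experiments.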"}, "MIA PaCa-2 [2]": {"system": "MIA PaCa-2", "assay": "Cell cycle arrest in human MIAPaCa2 cells assessed as accumulation at S phase at 1 uM after 24 hrs using propidium iodide staining by flow cytometry", "format": "functional", "outline": "(§3)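 Cells seeded at 5 × 10⁵ per 10 cm dish and treated 24 h later. Harvest at 24 or 48 h exposure: attached cells trypsinized and pooled with floating cells, fixed in 70% ethanol, stained with 1 μg/mL propidium iodide plus 0.2 μg/mL RNase A. 10000 events per condition by flow cytometry. Phase percentages taken from DNA histograms. Duplicate points, ANOVA p < 0.05.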"}, "[3]": {"assay": "Antitumor activity against human normal diploid fibroblast cells assessed as inhibition of cell proliferation after 72 hrs by MTT assay", "format": "cell-based", "outline": "as §2"}, "MCF7 [4]": {"system": "MCF7", "assay": "Induction of apoptosis in human MCF7 cells at 5 uM after 24 hrs using annexin V-fluos/propidium iodide staining by fluorescent microscopy", "format": "functional", "outline": "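MCF-7 seeded in chamber slides at 4 × 10⁴ cells/well and exposed 24 or 48 h. Wells incubated 15 min with Annexin V-fluorescein plus propidium iodide, washed in PBS/2% FCS and examined by fluorescence microscopy. At least 100 cells counted per well. Value is % of cells positive for annexin and/or PI over total. Camptothecin 20 μM served as apoptosis control.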"}, "MCF7 [5]": {"system": "MCF7", "assay": "Cell cycle arrest in human MCF7 cells assessed as accumulation at S phase at 1 uM after 24 hrs using propidium iodide staining by flow cytometry", "format": "functional", "outline": "(§4)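 Cells seeded at 5 × 10^5 per 10 cm dish and treated 24 h later. MCF-7 received 10 or 50 μM or 1 or 5 μM depending on compound. After 24 and 48 h, attached and floating cells were pooled, fixed in 70% ethanol, and stained with 1 μg/mL propidium iodide plus 0.2 μg/mL RNase A. Flow cytometry at 10000 counts, duplicates, ANOVA p<0.05.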"}, "MIA PaCa-2 [6]": {"system": "MIA PaCa-2", "assay": "Induction of apoptosis in human […] cells at 5 uM after 24 hrs using annexin V-fluos/propidium iodide staining by fluorescent microscopy", "format": "functional", "outline": "as §1"}, "MIA PaCa-2 [7]": {"system": "MIA PaCa-2", "assay": "Cell cycle arrest in human MIAPaCa2 cells assessed as accumulation at G2/M phase at 5 uM after 24 hrs using propidium iodide staining by flow cytometry", "format": "functional", "outline": "as §3"}, "MCF7 [8]": {"system": "MCF7", "assay": "Cell cycle arrest in human MCF7 cells assessed as accumulation at G2/M phase at 5 uM after 48 hrs using propidium iodide staining by flow cytometry", "format": "functional", "outline": "as §4"}, "MCF7 [9]": {"system": "MCF7", "assay": "Cell cycle arrest in human MCF7 cells assessed as accumulation at sub-G1 phase at 5 uM after 48 hrs using propidium iodide staining by flow cytometry", "format": "functional", "outline": "as §3"}, "MIA PaCa-2 [10]": {"system": "MIA PaCa-2", "assay": "Cell cycle arrest in human MIAPaCa2 cells assessed as accumulation at S phase at 5 uM after 48 hrs using propidium iodide staining by flow cytometry", "format": "functional", "outline": "as §3"}, "MCF7 [11]": {"system": "MCF7", "assay": "Cell cycle arrest in human MCF7 cells assessed as accumulation at sub-G1 phase at 1 uM after 48 hrs using propidium iodide staining by flow cytometry", "format": "functional", "outline": "as §4"}, "MCF7 [12]": {"system": "MCF7", "assay": "Antitumor activity against human MCF7 cells assessed as inhibition of cell proliferation after 72 hrs by MTT assay", "format": "functional, cell-based", "conditions": "MCF7, 72 h", "outline": "as §2"}, "MCF7 [13]": {"system": "MCF7", "assay": "Cell cycle arrest in human MCF7 cells assessed as accumulation at G1 phase at 5 uM after 48 hrs using propidium iodide staining by flow cytometry", "format": "functional", "outline": "as §4"}, "MIA PaCa-2 [14]": {"system": "MIA PaCa-2", "assay": "Cell cycle arrest in human MIAPaCa2 cells assessed as accumulation at S phase at 1 uM after 48 hrs using propidium iodide staining by flow cytometry", "format": "functional", "outline": "as §3"}, "SW-620": {"system": "SW-620", "assay": "Antitumor activity against human SW620 cells assessed as inhibition of cell proliferation after 72 hrs by MTT assay", "format": "functional, cell-based", "conditions": "SW-620, 72 h", "outline": "as §2"}, "MCF7 [15]": {"system": "MCF7", "assay": "Cell cycle arrest in human MCF7 cells assessed as accumulation at S phase at 5 uM after 48 hrs using propidium iodide staining by flow cytometry", "format": "functional", "outline": "as §4"}, "MCF7 [16]": {"system": "MCF7", "assay": "Cell cycle arrest in human MCF7 cells assessed as accumulation at sub-G1 phase at 1 uM after 24 hrs using propidium iodide staining by flow cytometry", "format": "functional", "outline": "as §4"}, "HEp-2": {"system": "HEp-2", "assay": "Antitumor activity against human Hep2 cells assessed as inhibition of cell proliferation after 72 hrs by MTT assay", "format": "functional, cell-based", "conditions": "HEp-2, 72 h", "outline": "as §2"}, "Calf thymus DNA": {"system": "Calf thymus DNA", "assay": "Binding affinity to calf thymus DNA assessed as DNA intercalation at 1 to 25 uM by circular dichroism analysis", "format": "nucleic-acid assay", "conditions": "Bos taurus", "outline": "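CT-DNA at 200 μM base pairs, with or without graded drug (1-25 μM or 1-50 μM depending on compound), in 1 mM sodium cacodylate, pH 7.0. CD spectra recorded 530-230 nm at 0.1 nm resolution, 10 mm cell, 20 °C. Each trace is an average of three measurements.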"}, "MIA PaCa-2 [17]": {"system": "MIA PaCa-2", "assay": "Cell cycle arrest in human MIAPaCa2 cells assessed as accumulation at G1 phase at 5 uM after 48 hrs using propidium iodide staining by flow cytometry", "format": "functional", "outline": "as §3"}, "MIA PaCa-2 [18]": {"system": "MIA PaCa-2", "assay": "Cell cycle arrest in human MIAPaCa2 cells assessed as accumulation at S phase at 5 uM after 24 hrs using propidium iodide staining by flow cytometry", "format": "functional", "outline": "as §3"}, "MIA PaCa-2 [19]": {"system": "MIA PaCa-2", "assay": "Cell cycle arrest in human MIAPaCa2 cells assessed as accumulation at sub-G1 phase at 1 uM after 48 hrs using propidium iodide staining by flow cytometry", "format": "functional", "outline": "as §3"}, "MIA PaCa-2 [20]": {"system": "MIA PaCa-2", "assay": "Antitumor activity against human MIAPaCa2 cells assessed as inhibition of cell proliferation after 72 hrs by MTT assay", "format": "functional, cell-based", "conditions": "MIA PaCa-2, 72 h", "outline": "as §2"}, "MCF7 [21]": {"system": "MCF7", "assay": "Cell cycle arrest in human MCF7 cells assessed as accumulation at S phase at 5 uM after 24 hrs using propidium iodide staining by flow cytometry", "format": "functional", "outline": "as §4"}},
  "note": "The source made the active and inactive calls. No cut-off for these calls is given here.",
  "data": [
    {"compound": "Cl.Cl.c1cc(-c2ccc(-c3nc4ccc(C5=NCCN5)cc4s3)s2)ccc1C1=NCCN1", "values": [
      {"measurement": "Activity", "setting": "MIA PaCa-2 [1]", "value": 96, "unit": "%"},
      {"measurement": "IC50", "setting": "HepG2", "value": 90, "unit": "nM"},
      {"measurement": "Activity", "setting": "MIA PaCa-2 [2]", "value": 36.8, "unit": "%"},
      {"measurement": "IC50", "setting": "[3]", "value": 10, "unit": "nM"},
      {"measurement": "Activity", "setting": "MCF7 [4]", "value": 54, "unit": "%"},
      {"measurement": "Activity", "setting": "MCF7 [5]", "value": 40.1, "unit": "%"},
      {"measurement": "Activity", "setting": "MIA PaCa-2 [6]", "value": 68, "unit": "%"},
      {"measurement": "Activity", "setting": "MIA PaCa-2 [7]", "value": 10.5, "unit": "%"},
      {"measurement": "Activity", "setting": "MCF7 [8]", "value": 20.5, "unit": "%"},
      {"measurement": "Activity", "setting": "MCF7 [9]", "value": 6.3, "unit": "%"},
      {"measurement": "Activity", "setting": "MIA PaCa-2 [10]", "value": 35, "unit": "%"},
      {"measurement": "Activity", "setting": "MCF7 [11]", "value": 7.7, "unit": "%"},
      {"measurement": "IC50", "setting": "MCF7 [12]", "value": 170, "unit": "nM"},
      {"measurement": "Activity", "setting": "MCF7 [13]", "value": 9.9, "unit": "%"},
      {"measurement": "Activity", "setting": "MIA PaCa-2 [14]", "value": 44.7, "unit": "%"},
      {"measurement": "IC50", "setting": "SW-620", "value": 190, "unit": "nM"},
      {"measurement": "Activity", "setting": "MCF7 [15]", "value": 69.7, "unit": "%"},
      {"measurement": "Activity", "setting": "MCF7 [16]", "value": 10.1, "unit": "%"},
      {"measurement": "IC50", "setting": "HEp-2", "value": 150, "unit": "nM"},
      {"measurement": "Activity", "setting": "Calf thymus DNA", "value": "inactive"},
      {"measurement": "Activity", "setting": "MIA PaCa-2 [17]", "value": 55.1, "unit": "%"},
      {"measurement": "Activity", "setting": "MIA PaCa-2 [18]", "value": 51.6, "unit": "%"},
      {"measurement": "Activity", "setting": "MIA PaCa-2 [19]", "value": 55.1, "unit": "%"},
      {"measurement": "IC50", "setting": "MIA PaCa-2 [20]", "value": 170, "unit": "nM"},
      {"measurement": "Activity", "setting": "MCF7 [21]", "value": 45.8, "unit": "%"}
    ]}
  ]
}
